Data from ChEMBL document CHEMBL1131137, “New platelet fibrinogen receptor glycoprotein IIb-IIIa antagonists: orally active series of N-alkylated amidines with a 6,6-bicyclic template” (J Med Chem, 1998).
In brackets after ≈: the same amount, converted by molar mass.

Assays:
[1] = Concentration in plasma 1 hr after oral administration; type: ADME, cell-free; details: read-out: Plasma level
In short: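 Male guinea pigs starved overnight, given prodrug orally at 37 μmol/kg in saline with 0.5% Tween 80. PPP taken 1 h post-dose under pentobarbital. Bioassay: treated PPP diluted with donor PPP, mixed with donor PRP, and aggregation to 5 μM ADP read against a standard curve of PPP spiked with the active acid.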

[2] = Solubility in saline.; type: physicochemical; details: read-out: S
In short: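 Solubility in saline determined by UV spectrophotometry.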

Cavia porcellus [3] = assay: Inhibition of ex vivo platelet aggregation induced by 5 uM Adenosine diphosphate (ADP) 1 hour after oral administration.; type: functional
In short: (§1)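 Fasted male guinea pigs dosed orally at 37 μmol/kg in saline with 0.5% Tween 80, then anesthetized with pentobarbital at 1 h and bled. PRP adjusted to 3.0 × 10⁸/mL, preincubated 2 min, and aggregated with ADP (final 5 μM). Inhibition relative to three vehicle-treated controls per experiment; mean of three animals.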

[4] = target: Integrin alpha-IIb/beta-3 (Homo sapiens, UniProt P05106+P08514); assay: Inhibition of Fibrinogen binding to Immobilized Human Fibrinogen Receptor.; type: protein-complex assay
In short: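 Human platelet GPIIb-IIIa purified (ConA-, heparin-Sepharose, Sephacryl S-300) and coated at 1.5 μg/mL in TBS with 0.0005% Triton, 24 h at 4 °C, then blocked with 3.5% BSA. Compound plus biotinylated fibrinogen (2 μg/mL before 1:1 mixing) incubated 24 h at room temperature. Detection by peroxidase-streptavidin and o-phenylenediamine, A490.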

Cavia porcellus [5] = organism: Cavia porcellus; assay: In vitro inhibition of guinea pig Platelet-rich plasma (PRP) aggregation induced by 5 uM ADP; type: functional
Homo sapiens = organism: Homo sapiens; assay: In vitro inhibition of human Platelet-rich plasma (PRP) aggregation induced by 5 uM ADP; type: functional
In short: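 PRP prepared by 120g 15-min spin of citrated venous blood (3.8% citrate, 1:9) from anesthetized male guinea pigs or male human volunteers, adjusted to 2.5–3.0 × 10⁸ platelets/mL with PPP. PRP warmed 2 min at 37 °C, compound or vehicle added, then 2 min later ADP (final 5 μM). Maximum aggregation compared with control; IC50 estimated.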

Cavia porcellus [6] = assay: Inhibition of ex vivo platelet aggregation induced by 5 uM Adenosine diphosphate (ADP) 1 hour after oral administration at the dose of 37umol/kg; type: functional; in short: as §1

Chain of Integrin alpha-IIb/beta-3 (P05106 27-788 limits assumed): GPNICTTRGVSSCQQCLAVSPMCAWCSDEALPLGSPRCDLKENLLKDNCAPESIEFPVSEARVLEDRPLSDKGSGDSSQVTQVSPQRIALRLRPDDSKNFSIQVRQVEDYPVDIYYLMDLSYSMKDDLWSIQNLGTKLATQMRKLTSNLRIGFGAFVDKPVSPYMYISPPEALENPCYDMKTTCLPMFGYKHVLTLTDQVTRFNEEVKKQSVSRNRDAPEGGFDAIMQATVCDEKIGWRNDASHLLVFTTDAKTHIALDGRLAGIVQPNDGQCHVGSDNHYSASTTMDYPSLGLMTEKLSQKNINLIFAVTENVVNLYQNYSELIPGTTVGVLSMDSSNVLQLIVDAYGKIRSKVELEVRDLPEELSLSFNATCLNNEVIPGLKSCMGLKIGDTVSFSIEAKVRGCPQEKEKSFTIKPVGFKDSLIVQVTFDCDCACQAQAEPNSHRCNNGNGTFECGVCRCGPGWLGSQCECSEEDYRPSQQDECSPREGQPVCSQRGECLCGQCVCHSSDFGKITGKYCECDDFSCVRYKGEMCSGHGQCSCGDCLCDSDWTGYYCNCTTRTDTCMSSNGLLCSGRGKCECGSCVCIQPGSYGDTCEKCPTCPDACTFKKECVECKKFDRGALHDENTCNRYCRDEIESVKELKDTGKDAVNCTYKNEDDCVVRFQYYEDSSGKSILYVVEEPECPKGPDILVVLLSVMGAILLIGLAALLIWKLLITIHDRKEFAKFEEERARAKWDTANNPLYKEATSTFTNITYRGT
Chain of Integrin alpha-IIb/beta-3 (P08514 32-887 limits assumed): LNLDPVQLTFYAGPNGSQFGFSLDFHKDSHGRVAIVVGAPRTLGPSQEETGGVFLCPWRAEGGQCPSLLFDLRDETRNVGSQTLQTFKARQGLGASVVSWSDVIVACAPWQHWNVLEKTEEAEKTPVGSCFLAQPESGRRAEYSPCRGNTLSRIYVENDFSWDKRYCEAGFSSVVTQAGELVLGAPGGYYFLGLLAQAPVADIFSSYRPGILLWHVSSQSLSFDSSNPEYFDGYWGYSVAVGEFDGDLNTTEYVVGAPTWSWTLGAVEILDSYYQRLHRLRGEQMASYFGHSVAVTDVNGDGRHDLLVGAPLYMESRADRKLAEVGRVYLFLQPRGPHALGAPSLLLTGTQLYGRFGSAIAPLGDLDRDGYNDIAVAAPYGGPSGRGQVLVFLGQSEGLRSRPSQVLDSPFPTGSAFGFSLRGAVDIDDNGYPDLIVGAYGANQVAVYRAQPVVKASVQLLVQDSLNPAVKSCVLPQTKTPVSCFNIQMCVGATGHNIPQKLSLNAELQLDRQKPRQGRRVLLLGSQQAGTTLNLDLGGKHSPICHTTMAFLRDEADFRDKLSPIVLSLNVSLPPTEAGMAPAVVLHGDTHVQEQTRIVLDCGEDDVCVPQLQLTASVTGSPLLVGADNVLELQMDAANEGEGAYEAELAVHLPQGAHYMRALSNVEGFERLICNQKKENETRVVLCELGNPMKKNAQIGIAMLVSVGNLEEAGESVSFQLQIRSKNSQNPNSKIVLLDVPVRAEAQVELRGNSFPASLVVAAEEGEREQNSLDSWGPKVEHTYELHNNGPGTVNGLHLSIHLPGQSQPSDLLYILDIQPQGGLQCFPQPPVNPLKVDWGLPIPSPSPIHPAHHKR
Chain of Integrin alpha-IIb/beta-3 (P08514 891-1039 limits assumed): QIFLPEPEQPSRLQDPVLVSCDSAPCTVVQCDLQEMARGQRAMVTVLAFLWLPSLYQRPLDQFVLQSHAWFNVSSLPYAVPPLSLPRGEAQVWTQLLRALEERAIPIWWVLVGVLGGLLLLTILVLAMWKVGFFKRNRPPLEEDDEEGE

Row | IC50 [4] | IC50 (Cavia porcellus [5]) | IC50 (Homo sapiens) | Structure (SMILES) | further results
1 | 0.2 nM | 0.62 µM |  | NC(=NCc1ccco1)c1ccc(C(=O)Nc2ccc3c(c2)CC(CC(=O)O)CC3)cc1 (stereo not drawn) | 
2 |  | 5 µM |  | N=C(N)c1ccc(/C=C/c2ccc3c(c2)CC(CC(=O)O)CC3)cc1 (stereo not drawn) | 
3 | 0.13 nM | 0.17 µM | 0.068 µM | CCCNC(=N)c1ccc(C(=O)Nc2ccc3c(c2)CC(CC(=O)O)CC3)cc1 (stereo not drawn) | 
4 | 0.13 nM | 0.35 µM | 0.078 µM | C#CCNC(=N)c1ccc(C(=O)Nc2ccc3c(c2)CC(CC(=O)O)CO3)cc1 (stereo not drawn) | 
5 | 0.15 nM | 0.19 µM | 0.08 µM | N=C(c1ccc(C(=O)Nc2ccc3c(c2)CC(CC(=O)O)CC3)cc1)N1CCOCC1 (stereo not drawn) | 
6 | 0.26 nM | 0.49 µM |  | C=CCNC(=N)c1ccc(C(=O)Nc2ccc3c(c2)CC(CC(=O)O)CC3)cc1 (stereo not drawn) | 
7 | 0.12 nM | 0.11 µM | 0.035 µM | N=C(c1ccc(C(=O)Nc2ccc3c(c2)C[C@@H](CC(=O)O)CO3)cc1)N1CCOCC1 | 
8 |  | 1.8 µM | 0.2 µM | CN(C(=O)c1ccc(C(=N)N)cc1)c1ccc2c(c1)CC(CC(=O)O)CC2 (stereo not drawn) | 
9 |  | 0.23 µM | 0.046 µM | N=C(N)c1ccc(NC(=O)c2ccc3c(c2)CC(CC(=O)O)CC3)cc1 (stereo not drawn) | 

Second part, the molecule before the results:

Row | Structure (SMILES) | IC50 [4] | IC50 (Cavia porcellus [5]) | IC50 (Homo sapiens) | further results
10 | C#CCNC(=N)c1ccc(C(=O)Nc2ccc3c(c2)CC(CC(=O)OCC)CO3)cc1 (stereo not drawn) |  |  |  | concentration at 1 h [1]: 3800 nM; solubility [2]: 106000 µg/mL (≈ 253000 µM); Inhibition (Cavia porcellus [3]): 99%
11 | C=CCNC(=N)c1ccc(C(=O)Nc2ccc3c(c2)CC(CC(=O)OCC)CC3)cc1 (stereo not drawn) |  |  |  | concentration at 1 h [1]: 380 nM; Inhibition (Cavia porcellus [3]): 21%
12 | N=C(N)c1ccc(C(=O)Nc2ccc3c(c2)CC(CC(=O)O)CO3)cc1 (stereo not drawn) | 0.073 nM |  | 0.049 µM | 
13 | N=C(c1ccc(C(=O)Nc2ccc3c(c2)CC(CC(=O)O)CO3)cc1)N1CCOCC1 (stereo not drawn) | 0.098 nM | 0.23 µM | 0.066 µM | 
14 | CCC/N=C(\N)c1ccc(C(=O)Nc2ccc3c(c2)CC(CC(=O)OCC)CC3)cc1 (stereo not drawn) |  |  |  | concentration at 1 h [1]: < 180 nM; Inhibition (Cavia porcellus [3]): 3%
15 | CCOC(=O)CC1COc2ccc(NC(=O)c3ccc(C(=N)N4CCOCC4)cc3)cc2C1 (stereo not drawn) |  |  |  | concentration at 1 h [1]: 8400 nM; solubility [2]: > 200000 µg/mL; Inhibition (Cavia porcellus [3]): 99%
16 | C#CC/N=C(\N)c1ccc(C(=O)Nc2ccc3c(c2)CC(CC(=O)O)CC3)cc1 (stereo not drawn) | 0.16 nM | 0.3 µM | 0.1 µM | 
17 | N=C(N)c1ccc(COc2ccc3ccc(CC(=O)O)cc3c2)cc1 |  | > 1000 µM |  | 
18 | C#CCNC(=N)c1ccc(C(=O)Nc2ccc3c(c2)CC(CC(=O)OCC)CC3)cc1 (stereo not drawn) |  |  |  | concentration at 1 h [1]: 1000 nM; solubility [2]: 1500 µg/mL (≈ 3590 µM); Inhibition (Cavia porcellus [3]): 99%
19 | N=C(N)c1ccc(C(=O)Nc2ccc3c(c2)CN(CC(=O)O)CC3)cc1 |  | 6.6 µM | 0.29 µM | 
20 | N=C(N)c1ccc(COc2ccc3c(c2)CC(CC(=O)O)CC3)cc1 (stereo not drawn) |  |  | 1.5 µM | 
21 | N=C(N)c1ccc(C(=O)Nc2ccc3c(c2)CC(CC(=O)O)CC3)cc1 (stereo not drawn) | 0.12 nM | 0.37 µM | 0.057 µM | inhibition in vivo at 37 µmol/kg (Cavia porcellus [6]): 8%
22 | CCOC(=O)CC1CCc2ccc(NC(=O)c3ccc(C(=N)N)cc3)cc2C1 (stereo not drawn) |  |  |  | solubility [2]: 260 µg/mL (≈ 685 µM); inhibition in vivo at 37 µmol/kg (Cavia porcellus [6]): 41%
23 | CCOC(=O)CC1CCc2ccc(NC(=O)c3ccc(C(=N)NCc4ccco4)cc3)cc2C1 (stereo not drawn) |  |  |  | concentration at 1 h [1]: 850 nM; solubility [2]: 1060 µg/mL (≈ 2310 µM); Inhibition (Cavia porcellus [3]): 91%
24 | N=C(N)c1ccc(CCc2ccc3c(c2)CC(CC(=O)O)CC3)cc1 (stereo not drawn) |  |  | 0.37 µM | 
25 | N=C(c1ccc(C(=O)Nc2ccc3c(c2)C[C@H](CC(=O)O)CO3)cc1)N1CCOCC1 | 2.6 nM |  | 0.36 µM | 
26 | CCOC(=O)CC1COc2ccc(NC(=O)c3ccc(C(=N)N)cc3)cc2C1 (stereo not drawn) |  |  |  | solubility [2]: 410 µg/mL (≈ 1070 µM); inhibition in vivo at 37 µmol/kg (Cavia porcellus [6]): 40%
27 | CCOC(=O)CC1CCc2ccc(NC(=O)c3ccc(C(=N)N4CCOCC4)cc3)cc2C1 (stereo not drawn) |  |  |  | concentration at 1 h [1]: 7300 nM; solubility [2]: > 200000 µg/mL; Inhibition (Cavia porcellus [3]): 98%
